According to ChEMBL document CHEMBL3751835, “Discovery of the imidazole-derived GPR40 agonist AM-3189” (Bioorg Med Chem Lett, 2016):
Active and inactive are the calls of the source. The rule behind the calls is not given here.

Experiments:
MDR1 = assay: Permeability across basolateral to apical side in MDCK cells expressing MDR1; type: ADME, cell-based, Canis lupus familiaris; conditions: dog, read-out: permeability
[1] = Ratio of drug level in brain to plasma in rat at 5 mg/kg, po after 3 hrs; type: ADME, organism-based
[2] = Oral bioavailability in cynomolgus monkey at 5 mg/kg; type: ADME, organism-based, Macaca fascicularis; conditions: in vivo
How it was run: (§1)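 Oral doses given as a suspension in aqueous 1% Tween 80 in 1% methylcellulose; IV doses formulated in 10% N,N-dimethylacetamide, 10% ethanol, 30% propylene glycol, 50% sterile water. Animals per species: mouse n = 2 (plasma from two mice at each time point), rat n = 2, dog n = 3, cynomolgus monkey n = 3.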

[3] = Clearance in mouse at 1 mg/kg, iv; type: ADME, organism-based; conditions: in vivo; how it was run: as §1
[4] = Volume of distribution at steady state in dog at 0.5 mg/kg, iv; type: ADME, organism-based, Canis lupus familiaris; conditions: in vivo, read-out: Vdss; how it was run: as §1
[5] = Oral bioavailability in mouse at 5 mg/kg; type: ADME, organism-based; conditions: in vivo; how it was run: as §1
[6] = target: Free fatty acid receptor 1 (Macaca fascicularis) (UniProt Q76JV1); assay: Agonist activity at cynomolgus monkey GPR40 in presence of 0.01% human serum albumin relative to AMG 837 relative to AMG 837
[7] = Half life in mouse at 1 mg/kg, iv; type: ADME, organism-based; conditions: in vivo; how it was run: as §1
[8] = Volume of distribution at steady state in mouse at 1 mg/kg, iv; type: ADME, organism-based; conditions: in vivo, read-out: Vdss; how it was run: as §1
[9] = target: Free fatty acid receptor 1 (Macaca fascicularis, UniProt Q76JV1); assay: Agonist activity at cynomolgus monkey GPR40 in presence of 0.01% human serum albumin relative to AMG 837
[10] = target: T1, Peroxisome proliferator-activated receptor gamma (Homo sapiens) (UniProt P37231); assay: Activity at PPARgamma (unknown origin) by cell based assay
T1 sequence (whole entry): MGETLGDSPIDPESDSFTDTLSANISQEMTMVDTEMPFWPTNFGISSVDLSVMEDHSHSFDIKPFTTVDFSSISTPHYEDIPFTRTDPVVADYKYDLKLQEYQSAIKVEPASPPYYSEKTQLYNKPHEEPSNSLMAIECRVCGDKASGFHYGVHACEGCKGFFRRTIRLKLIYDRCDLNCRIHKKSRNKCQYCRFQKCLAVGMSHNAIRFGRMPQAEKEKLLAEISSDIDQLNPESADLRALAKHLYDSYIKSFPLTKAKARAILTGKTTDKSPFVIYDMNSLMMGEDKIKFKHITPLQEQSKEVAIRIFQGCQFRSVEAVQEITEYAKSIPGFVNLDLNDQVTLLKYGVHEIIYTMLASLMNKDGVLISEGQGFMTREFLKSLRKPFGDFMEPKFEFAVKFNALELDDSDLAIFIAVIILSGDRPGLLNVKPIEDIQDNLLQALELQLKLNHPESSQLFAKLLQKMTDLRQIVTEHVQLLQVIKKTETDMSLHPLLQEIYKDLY

[11] = Oral bioavailability in dog at 2 mg/kg; type: ADME, organism-based, Canis lupus familiaris; conditions: in vivo; how it was run: as §1
[12] = target: Free fatty acid receptor 1 (Mus musculus) (UniProt Q76JU9); assay: Agonist activity at mouse GPR40 in presence of 0.01% human serum albumin
Free fatty acid receptor 1 (Mus musculus), sequence (Q76JU9 whole entry): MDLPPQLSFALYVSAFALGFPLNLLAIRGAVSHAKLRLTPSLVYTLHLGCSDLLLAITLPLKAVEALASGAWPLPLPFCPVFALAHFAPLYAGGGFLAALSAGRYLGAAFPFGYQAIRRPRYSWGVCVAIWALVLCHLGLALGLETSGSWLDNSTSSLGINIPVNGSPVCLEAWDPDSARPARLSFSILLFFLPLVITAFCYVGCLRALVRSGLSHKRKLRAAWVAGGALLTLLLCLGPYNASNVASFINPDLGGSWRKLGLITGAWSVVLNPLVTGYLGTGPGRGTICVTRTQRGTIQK

Free fatty acid receptor 1, sequence (Q76JV1 whole entry): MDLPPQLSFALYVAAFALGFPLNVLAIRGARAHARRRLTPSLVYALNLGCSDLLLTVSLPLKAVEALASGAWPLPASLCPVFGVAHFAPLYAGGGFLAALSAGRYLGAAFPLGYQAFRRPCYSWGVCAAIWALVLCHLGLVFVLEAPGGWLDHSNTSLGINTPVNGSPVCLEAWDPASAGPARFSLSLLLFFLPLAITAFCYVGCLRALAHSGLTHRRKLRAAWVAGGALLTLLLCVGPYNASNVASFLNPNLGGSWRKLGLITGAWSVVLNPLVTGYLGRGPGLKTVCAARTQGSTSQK
Free fatty acid receptor 1 (Macaca fascicularis), sequence (Q76JV1 whole entry): as above

- Papp B→A (MDR1): 31 ×10⁻⁶ cm/s
- Kp at 3 h [1]: 0.04
- bioavailability [2]: 34%
- clearance [3]: 2.83 mL/min/kg
- Vd [4]: 0.58 L/kg
- bioavailability [5]: 100%
- Emax [6]: 96%
- half-life [7]: 1.5 h
- Vd [8]: 0.78 L/kg
- EC50 [9]: 29 nM
- Activity [10]: inactive
- bioavailability [11]: 66%
- Activity [12]: inactive
SMILES: Cc1cc(Cl)ccc1-c1cccc(COc2ccc([C@H](CC(=O)O)c3nccn3C)cc2)c1
